Results from ChEMBL document CHEMBL3864138, “First discovery of novel 3-hydroxy-quinazoline-2,4(1H,3H)-diones as specific anti-vaccinia and adenovirus agents via 'privileged scaffold' refining approach” (Bioorg Med Chem Lett, 2016).

Columns and labels:
Vaccinia virus [1] = experiment: Antiviral activity against Vaccinia virus infected in HEL cells assessed as inhibition of virus-induced cytopathicity; format: functional, cell-based; settings: Orthopoxvirus vaccinia
Human adenovirus 2 = experiment: Antiviral activity against Human adenovirus 2 infected in HEL cells assessed as inhibition of virus-induced cytopathicity; format: functional, cell-based; settings: Human mastadenovirus C
[2] = Cytotoxicity against HEL cells assessed as alteration of cell morphology after 3 days by microscopic analysis; format: toxicity, cell-based; settings: human
In short: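 HEL cell cultures were checked by microscopy for compound cytotoxicity, reported as MCC. The highest concentration tested was […].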

Vaccinia virus [3] = experiment: Potency index, ratio of brivudin EC50 against Vaccinia virus infected in HEL cells to compound EC50 against Vaccinia virus infected in HEL cells; format: functional, Orthopoxvirus vaccinia
Vaccinia virus [4] = experiment: Potency index, ratio of cidofovir EC50 against Vaccinia virus infected in HEL cells to compound EC50 against Vaccinia virus infected in HEL cells; format: functional, Orthopoxvirus vaccinia

SMILES: Cn1c(=O)n(O)c(=O)c2cc(-c3cn(Cc4ccccc4F)nn3)ccc21
- EC50 (Vaccinia virus [1]): > 100 µM
- EC50 (Human adenovirus 2): > 100 µM
- MCC at 72 h [2]: > 100 µM

SMILES: Cc1ccccc1Cn1cc(-c2ccc3c(c2)c(=O)n(O)c(=O)n3C)nn1
- EC50 (Vaccinia virus [1]): > 100 µM
- EC50 (Human adenovirus 2): > 100 µM
- MCC at 72 h [2]: 100 µM

SMILES: CCn1c(=O)n(O)c(=O)c2cc(-c3cn(Cc4ccccc4F)nn3)ccc21
- EC50 (Vaccinia virus [1]): > 100 µM
- EC50 (Human adenovirus 2): 6.5 µM
- MCC at 72 h [2]: > 100 µM

SMILES: CCn1c(=O)n(O)c(=O)c2cc(-c3cn(Cc4c(F)cccc4F)nn3)ccc21
- EC50 (Vaccinia virus [1]): > 100 µM
- EC50 (Human adenovirus 2): 8 µM
- MCC at 72 h [2]: > 100 µM

SMILES: CCn1c(=O)n(O)c(=O)c2cc(-c3cn(Cc4ccccc4C)nn3)ccc21
- EC50 (Vaccinia virus [1]): > 100 µM
- EC50 (Human adenovirus 2): > 100 µM
- MCC at 72 h [2]: 20 µM

SMILES: Cn1c(=O)n(O)c(=O)c2cc(-c3cn(Cc4ccccc4)nn3)ccc21
- EC50 (Vaccinia virus [1]): > 100 µM
- EC50 (Human adenovirus 2): > 100 µM
- MCC at 72 h [2]: > 100 µM

SMILES: CCn1c(=O)n(O)c(=O)c2cc(-c3cn(Cc4ccc(C#N)cc4)nn3)ccc21
- EC50 (Vaccinia virus [1]): 15 µM
- EC50 (Human adenovirus 2): > 100 µM
- MCC at 72 h [2]: > 100 µM

SMILES: CCn1c(=O)n(O)c(=O)c2cc(-c3cn(Cc4ccc(F)c(F)c4)nn3)ccc21
- EC50 (Vaccinia virus [1]): 1.9 µM
- EC50 (Human adenovirus 2): > 100 µM
- MCC at 72 h [2]: 20 µM

SMILES: CCn1c(=O)n(O)c(=O)c2cc(-c3cn(Cc4ccc(F)cc4F)nn3)ccc21
- EC50 (Vaccinia virus [1]): > 100 µM
- EC50 (Human adenovirus 2): > 100 µM
- MCC at 72 h [2]: 20 µM

SMILES: Cn1c(=O)n(O)c(=O)c2cc(-c3cn(Cc4ccc(F)c(F)c4)nn3)ccc21
- EC50 (Vaccinia virus [1]): 5 µM
- EC50 (Human adenovirus 2): > 100 µM
- MCC at 72 h [2]: 100 µM

SMILES: CCn1c(=O)n(O)c(=O)c2cc(-c3cn(Cc4ccccc4)nn3)ccc21
- EC50 (Vaccinia virus [1]): > 100 µM
- EC50 (Human adenovirus 2): 12 µM
- MCC at 72 h [2]: > 100 µM

SMILES: Cn1c(=O)n(O)c(=O)c2cc(-c3cn(Cc4ccc(F)cc4F)nn3)ccc21
- EC50 (Vaccinia virus [1]): > 100 µM
- EC50 (Human adenovirus 2): > 100 µM
- MCC at 72 h [2]: 100 µM

SMILES: CCn1c(=O)n(O)c(=O)c2cc(-c3cn(Cc4ccc([N+](=O)[O-])cc4)nn3)ccc21
- EC50 (Vaccinia virus [1]): 1.7 µM
- EC50 (Human adenovirus 2): > 100 µM
- MCC at 72 h [2]: > 100 µM
- Ratio EC50 (Vaccinia virus [3]): 8 - 15
- Ratio EC50 (Vaccinia virus [4]): 15

SMILES: Cn1c(=O)n(O)c(=O)c2cc(-c3cn(Cc4cccc(F)c4)nn3)ccc21
- EC50 (Vaccinia virus [1]): > 100 µM
- EC50 (Human adenovirus 2): > 100 µM
- MCC at 72 h [2]: > 100 µM

SMILES: Cn1c(=O)n(O)c(=O)c2cc(-c3cn(Cc4c(Cl)cccc4Cl)nn3)ccc21
- EC50 (Vaccinia virus [1]): > 100 µM
- EC50 (Human adenovirus 2): > 100 µM
- MCC at 72 h [2]: > 100 µM

SMILES: Cn1c(=O)n(O)c(=O)c2cc(-c3cn(Cc4ccc([N+](=O)[O-])cc4)nn3)ccc21
- EC50 (Vaccinia virus [1]): 2.4 µM
- EC50 (Human adenovirus 2): > 100 µM
- MCC at 72 h [2]: > 100 µM

SMILES: CCn1c(=O)n(O)c(=O)c2cc(-c3cn(Cc4ccc(OC)cc4)nn3)ccc21
- EC50 (Vaccinia virus [1]): > 100 µM
- EC50 (Human adenovirus 2): 6.2 µM
- MCC at 72 h [2]: > 100 µM

SMILES: CCn1c(=O)n(O)c(=O)c2cc(-c3cn(Cc4cc(F)ccc4F)nn3)ccc21
- EC50 (Vaccinia virus [1]): > 100 µM
- EC50 (Human adenovirus 2): > 100 µM
- MCC at 72 h [2]: 20 µM

SMILES: Cn1c(=O)n(O)c(=O)c2cc(-c3cn(Cc4ccc(F)cc4)nn3)ccc21
- EC50 (Vaccinia virus [1]): > 100 µM
- EC50 (Human adenovirus 2): > 100 µM
- MCC at 72 h [2]: > 100 µM

SMILES: COc1ccc(Cn2cc(-c3ccc4c(c3)c(=O)n(O)c(=O)n4C)nn2)cc1
- EC50 (Vaccinia virus [1]): > 100 µM
- EC50 (Human adenovirus 2): 12 µM
- MCC at 72 h [2]: > 100 µM

SMILES: Cn1c(=O)n(O)c(=O)c2cc(-c3cn(Cc4ccc(C#N)cc4)nn3)ccc21
- EC50 (Vaccinia virus [1]): > 100 µM
- EC50 (Human adenovirus 2): > 100 µM
- MCC at 72 h [2]: > 100 µM

SMILES: Cn1c(=O)n(O)c(=O)c2cc(-c3cn(Cc4c(F)cccc4F)nn3)ccc21
- EC50 (Vaccinia virus [1]): > 100 µM
- EC50 (Human adenovirus 2): > 100 µM
- MCC at 72 h [2]: 100 µM

SMILES: CCn1c(=O)n(O)c(=O)c2cc(-c3cn(Cc4cccc(F)c4)nn3)ccc21
- EC50 (Vaccinia virus [1]): > 100 µM
- EC50 (Human adenovirus 2): 13 µM
- MCC at 72 h [2]: > 100 µM

SMILES: CCn1c(=O)n(O)c(=O)c2cc(-c3cn(Cc4ccc(F)cc4)nn3)ccc21
- EC50 (Vaccinia virus [1]): > 100 µM
- EC50 (Human adenovirus 2): > 100 µM
- MCC at 72 h [2]: 100 µM

SMILES: Cn1c(=O)n(O)c(=O)c2cc(-c3cn(Cc4cc(F)ccc4F)nn3)ccc21
- EC50 (Vaccinia virus [1]): > 100 µM
- EC50 (Human adenovirus 2): > 100 µM
- MCC at 72 h [2]: > 100 µM

SMILES: CCn1c(=O)n(O)c(=O)c2cc(-c3cn(Cc4c(Cl)cccc4Cl)nn3)ccc21
- EC50 (Vaccinia virus [1]): > 100 µM
- EC50 (Human adenovirus 2): > 100 µM
- MCC at 72 h [2]: > 100 µM

SMILES: Cc1cn([C@H]2C[C@H](F)[C@@H](CO)O2)c(=O)[nH]c1=O [ALOVUDINE]
- EC50 (Human adenovirus 2): 10 µM
- MCC at 72 h [2]: > 250 µM

SMILES: O=c1[nH]c(=O)n([C@H]2C[C@H](O)[C@@H](CO)O2)cc1/C=C/Br [BRIVUDINE]
- EC50 (Vaccinia virus [1]): 15 µM
- MCC at 72 h [2]: > 250 µM

SMILES: Nc1ccn(C[C@@H](CO)OCP(=O)(O)O)c(=O)n1 [CIDOFOVIR]
- EC50 (Vaccinia virus [1]): 25 µM
- EC50 (Human adenovirus 2): 10 µM
- MCC at 72 h [2]: > 250 µM

SMILES: Nc1ccn([C@H]2CC[C@@H](CO)O2)c(=O)n1 [ZALCITABINE]
- EC50 (Human adenovirus 2): 7.2 µM
- MCC at 72 h [2]: > 250 µM
